The structures appear in SMILES notation.

For ten molecules, Ki results are on record in ChEMBL document CHEMBL1125624, “Identification and exploitation of the sigma-opiate pharmacophore” (J Med Chem, 1991).

The experiment concerns the target Sigma non-opioid intracellular receptor 1 (Rattus norvegicus, UniProt Q9R0C9). Briefly: Binding affinity towards sigma opioid receptor was determined in rat cerebral homogenate using [3H]haloperidol as radioligand. The method, boiled down:
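Male Sprague-Dawley rat cerebellum was homogenized in 50 mM Tris-HCl pH 7.7 and spun at 39000g for 15 min, three times in all. At least nine competitor concentrations were run with 1 nM [3H]haloperidol plus 25 nM spiperone (to block D2) on 3 mg wet-weight tissue for 90 min. Nonspecific binding was taken with 10 µM DTG. GF/C filtration, scintillation counting; Ki ± SEM, minimum three determinations.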

Sequence of Sigma non-opioid intracellular receptor 1 (Q9R0C9 whole entry): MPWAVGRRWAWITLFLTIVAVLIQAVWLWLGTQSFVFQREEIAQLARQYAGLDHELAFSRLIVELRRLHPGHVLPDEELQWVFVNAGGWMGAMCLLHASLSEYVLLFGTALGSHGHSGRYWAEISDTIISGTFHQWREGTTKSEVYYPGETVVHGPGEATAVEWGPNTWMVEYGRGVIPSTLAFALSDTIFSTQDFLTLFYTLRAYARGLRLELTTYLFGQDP

In general, Ki refers to the dissociation constant of the complex between target and ligand, obtained from inhibition or displacement. As for `C[C@H](Cc1ccccc1)NCC1CC1`, the Ki was 664 nM.
Molecule `C[C@H](Cc1ccccc1)NCCC(=O)c1ccccc1` registered an inhibition constant (Ki) of 73 nM.
`C[C@H](Cc1ccccc1)NCCOc1ccccc1` displayed a Ki of 32 nM.
Then `C[C@@H](Cc1ccccc1)N(C)CCc1ccccc1`, with 16 nM; and `C[C@H](Cc1ccccc1)NCCCc1ccccc1`, with 14 nM.
Consider `C[C@@H](Cc1ccccc1)NCCc1ccccc1`, for which the affinity, expressed as Ki, was 4.8 nM.
Under `C[C@H](Cc1ccccc1)NCCc1ccccc1` stands 46 nM; under `CC(Cc1ccccc1)NCCCCc1ccccc1` (racemic), 3.9 nM; under `CC(N)Cc1ccccc1` (racemic) [AMPHETAMINE], more than 50000 nM.
As to `C[C@H](Cc1ccccc1)NCc1ccccc1` [N-BENZYLAMPHETAMINE], the affinity corresponds to a Ki of 103 nM.
